Reference: ChEMBL document CHEMBL4680177, “Novel distamycin analogues that block the cell cycle of African trypanosomes with high selectivity and potency” (Eur J Med Chem, 2020)
Active and inactive are the calls of the source. The calls are words filed in the database; no cut-off is given here.

How the values were obtained:
[1] = test system: Trypanosoma brucei brucei; assay: Antitrypanosomal activity against bloodstream form Trypanosoma brucei brucei 427 […] assessed as cell viability at 5 uM after 24 hrs by propidium iodide staining based flow cytometric analysis relative to control; assay type: functional
Method in brief: (§1)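 Bloodstream T. b. brucei 427 expressing hGrx1-roGFP2 (line 449_Grx-roGFP2), grown in HMI-9 with 10% FBS, 37 °C, 5% CO2. Biosensor induced with oxytetracycline (1 µg/mL final). Exponential-phase cells seeded at 5×10^5/mL and exposed 24 h to a single 5 µM screen, or to 0.0001–120 µM for EC50. DMSO ≤1% v/v. Viability read by PI exclusion on flow cytometry, expressed relative to DMSO control. EC50 from nonlinear fit; ≥3 replicates, S.D.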

[2] = test system: Trypanosoma brucei brucei; assay: Antitrypanosomal activity against bloodstream form Trypanosoma brucei brucei 427 […] assessed as cell viability after 24 hrs by propidium iodide staining based flow cytometric analysis; assay type: functional, organism-based; details: Trypanosoma brucei, 427, 24 h; method in brief: as §1
[3] = Selectivity index, ratio of EC50 for cytotoxicity against mouse J774 cells to EC50 for antitrypanosomal activity against bloodstream form Trypanosoma brucei brucei 427; assay type: toxicity, cell-based; details: read-out: Ratio EC50
Method in brief: (§2)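 J774 murine macrophages in DMEM with 10% FBS, 37 °C, 5% CO2. Exposed 24 h to a 6-point compound series, in triplicate, up to 120 µM with DMSO 1% v/v. Viability read with WST-1 reagent relative to DMSO control and EC50 taken from nonlinear fit. The selectivity index is the macrophage EC50 divided by the trypanosome EC50.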

J774 [4] = assay: Cytotoxicity against mouse J774 cells assessed as reduction in cell viability after 24 hrs by WST-1 assay; assay type: cell-based; details: J774, 24 h; method in brief: as §2
[5] = test system: Trypanosoma brucei brucei; assay: Induction of membrane permeability in bloodstream form Trypanosoma brucei brucei 427 assessed as change in integrity at EC50 concentration after 4 hrs by propidium iodide staining based flow cytometric analysis
[6] = test system: Trypanosoma brucei brucei; assay: Induction of oxidative stress in bloodstream form Trypanosoma brucei brucei 427 up to 5 times EC50 concentration after 4 hrs by propidium iodide staining based flow cytometric analysis; assay type: functional
[7] = test system: Trypanosoma brucei brucei; assay: Induction of cell cycle arrest in bloodstream form Trypanosoma brucei brucei 427 assessed as accumulation at 1K+1N cells at 12 nM after 24 hrs by DAPI. staining based epifluorescence microscopic analysis (reference value: 80%); assay type: functional
Method in brief: (§3)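 Parasites at 5×10^5/mL treated 24 h with DMSO 1%, DAC 41 nM, or compound at 12 or 7 nM. Cells fixed in 4% paraformaldehyde for 18 min at room temperature and smeared on slides. Mounted in DAPI medium and scored by epifluorescence microscopy (60X/100X) for kinetoplast/nucleus configuration. At least 50 cells per sample.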

[8] = test system: Trypanosoma brucei brucei; assay: Induction of cell cycle arrest in bloodstream form Trypanosoma brucei brucei 427 assessed as accumulation at single kinetoplast and septum like or partitioned nucleus cells at 12 nM after 24 hrs by DAPI. staining based epifluorescence microscopic analysis relative to control; assay type: functional; method in brief: as §3
DNA [9] = assay: Competitive binding affinity to Escherichia coli XL-1 pUC18 plasmid DNA at 20 uM after 30 mins by DAPI staining based spectrofluorimetric method relative to control; assay type: nucleic-acid assay
Method in brief: (§4)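 pUC18 or pUC18 carrying a T. brucei minicircle, 5 nM in PBS pH 7.4, incubated 30 or 120 min with 20 µM compound or DMSO 1% v/v. DAPI then added to 500 nM final and emission recorded by spectrofluorimetry (ex 358 nm, em 368–600 nm). Fluorescence normalized to the DNA+DMSO+DAPI control set at 100%. Mean ± S.D., n=3.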

DNA [10] = assay: Competitive binding affinity to Escherichia coli XL-1 pUC18 K-DNA at 20 uM after 30 mins by DAPI staining based spectrofluorimetric method relative to control; assay type: nucleic-acid assay; method in brief: as §4
DNA [11] = assay: Competitive binding affinity to Escherichia coli XL-1 pUC18 plasmid DNA at 20 uM after 120 mins by DAPI staining based spectrofluorimetric method relative to control; assay type: nucleic-acid assay; method in brief: as §4
DNA [12] = assay: Competitive binding affinity to Escherichia coli XL-1 pUC18 K-DNA at 20 uM after 120 mins by DAPI staining based spectrofluorimetric method relative to control; assay type: nucleic-acid assay; method in brief: as §4
[13] = test system: Trypanosoma brucei brucei; assay: Antitrypanosomal activity against bloodstream form Trypanosoma brucei brucei 427 […] assessed as cell viability after 48 hrs by propidium iodide staining based flow cytometric analysis; assay type: functional, organism-based; details: Trypanosoma brucei, 427, 48 h
Method in brief: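 Viability of bloodstream T. b. brucei 427 redox-reporter line under lower-density conditions: 1.2×10^4 parasites/mL seeded, 48 h exposure, compound tested up to 60 µM. Nifurtimox included as positive control. Viability read by PI exclusion on flow cytometry.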

[14] = Selectivity ratio of EC50 for antitrypanosomal activity against bloodstream form Trypanosoma brucei brucei 427 assessed as cell viability after 24 hrs to antitrypanosomal activity against bloodstream form Trypanosoma brucei brucei 427 assessed as cell viability after 48 hrs; assay type: functional
[15] = test system: Trypanosoma brucei brucei; assay: Induction of cell cycle arrest in bloodstream form Trypanosoma brucei brucei 427 assessed as accumulation at S phase at 7 nM after 24 hrs by propidium iodide staining based flow cytometric analysis (reference value: 31%); assay type: functional
[16] = test system: Trypanosoma brucei brucei; assay: Induction of cell cycle arrest in bloodstream form Trypanosoma brucei brucei 427 assessed as accumulation at G0/G1 phase at 7 nM after 24 hrs by propidium iodide staining based flow cytometric analysis (reference value: 49%); assay type: functional
[17] = test system: Trypanosoma brucei brucei; assay: Induction of cell cycle arrest in bloodstream form Trypanosoma brucei brucei 427 assessed as accumulation at G2/M phase at 7 nM after 24 hrs by propidium iodide staining based flow cytometric analysis (reference value: 20%); assay type: functional
[18] = test system: Trypanosoma brucei brucei; assay: Induction of cell cycle arrest in bloodstream form Trypanosoma brucei brucei 427 assessed as accumulation at G2/M phase at 14 nM after 24 hrs by propidium iodide staining based flow cytometric analysis (reference value: 20%); assay type: functional
[19] = test system: Trypanosoma brucei brucei; assay: Induction of cell cycle arrest in bloodstream form Trypanosoma brucei brucei 427 assessed as accumulation at G0/G1 phase at 14 nM after 24 hrs by propidium iodide staining based flow cytometric analysis (reference value: 49%); assay type: functional
[20] = test system: Trypanosoma brucei brucei; assay: Induction of cell cycle arrest in bloodstream form Trypanosoma brucei brucei 427 assessed as accumulation at 1K+1N cells at 7 nM after 24 hrs by DAPI. staining based epifluorescence microscopic analysis (reference value: 80%); assay type: functional; method in brief: as §3
[21] = test system: Trypanosoma brucei brucei; assay: Induction of cell cycle arrest in bloodstream form Trypanosoma brucei brucei 427 assessed as accumulation at single kinetoplast and septum like or partitioned nucleus cells at 7 nM after 24 hrs by DAPI. staining based epifluorescence microscopic analysis relative to control; assay type: functional; method in brief: as §3
[22] = test system: Trypanosoma brucei brucei; assay: Antitrypanosomal activity against Trypanosoma brucei brucei AnTaT 1.1 infected in Balb/cJ mouse assessed as reduction in parasitemia at 2.09 to 8.36 mg/kg, ip administered for 7 days and measured up to 17 days; assay type: functional, organism-based; details: dose 2.09-8.36 mg/kg, time 7.0 day
Method in brief: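 Female BalB/cJ mice, 6-8 weeks, ~20 g, infected ip with 10^4 bloodstream T. b. brucei AnTaT 1.1. From day 4 post-infection, groups of 6 dosed ip in 300 µL PBS: daily for 7 days at 2.09 or 8.36 mg/Kg, or one 40 mg/Kg dose; vehicle DMSO 3.3 mg/Kg/day for 7 days. Parasitemia from submandibular blood counted by light microscopy in a Neubauer chamber. Detection limit ≥2.5×10^4 parasites/mL. Kruskal-Wallis test versus vehicle.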

[23] = test system: Trypanosoma brucei brucei; assay: Antitrypanosomal activity against bloodstream form Trypanosoma brucei brucei 427 assessed as cell viability at 10 nM after 24 hrs by propidium iodide staining based flow cytometric analysis (reference value: 100 +/- 10%); assay type: functional
[24] = test system: Trypanosoma brucei brucei; assay: Antitrypanosomal activity against bloodstream form Trypanosoma brucei brucei 427 assessed as cell viability at 1000 nM after 24 hrs by propidium iodide staining based flow cytometric analysis (reference value: 100 +/- 10%); assay type: functional
[25] = test system: Trypanosoma brucei brucei; assay: (§5) Antitrypanosomal activity against bloodstream form Trypanosoma brucei brucei 427 […] assessed as cell viability at 10 nM preincubated in heat-inactivated serum for 45 mins followed by culture addition and measured after 24 hrs by propidium iodide staining based flow cytometric analysis (reference value: 98.5 +/- 1.4%); assay type: functional; details: time 48.0 hrs, in the assay text read “for 24 hrs” for “for 45 mins”
Method in brief: (§6)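 Compound at 100 µM, with ≤1% v/v DMSO, held 24 h at 37 °C in fresh serum or in serum heat-inactivated at 54 °C for 45 min. It was then added to 449-hGrx-roGFP2 T. brucei cultures at 10 or 1000 nM final. Viability after 24 h was read by PI flow cytometry as in the standard assay. Untreated serum-exposed controls were included; mean ± SD.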

[26] = test system: Trypanosoma brucei brucei; assay: as §5, with “1000” for “10”; assay type: functional; details: time 48.0 hrs, in the assay text read “for 24 hrs” for “for 45 mins”; method in brief: as §6
[27] = test system: Trypanosoma brucei brucei; assay: as §5, with “fresh” for “heat-inactivated”, “100” for “98.5”, “3.5%)” for “1.4%)”; assay type: functional; details: time 48.0 hrs, in the assay text read “for 24 hrs” for “for 45 mins”; method in brief: as §6
[28] = test system: Trypanosoma brucei brucei; assay: as §5, with “1000” for “10”, “fresh” for “heat-inactivated”, “100” for “98.5”, “3.5%)” for “1.4%)”; assay type: functional; details: time 48.0 hrs, in the assay text read “for 24 hrs” for “for 45 mins”; method in brief: as §6
J774 [29] = assay: Cytotoxicity against mouse J774 cells assessed as reduction in cell viability at 120 uM after 24 hrs by WST-1 assay; assay type: cell-based; details: j774, 24 h; method in brief: as §2
J774 [30] = assay: Cytotoxicity against mouse J774 cells assessed as reduction in cell viability >120 uM after 24 hrs by WST-1 assay; assay type: cell-based; details: j774, 24 h; method in brief: as §2

Compound	EC50 [2] [µM]	Activity [5]	Activity (DNA [11])	Activity (DNA [12]) [%]	EC50 [13] [µM]	Activity [1] [%]	selectivity ratio [3]	EC50 (J774 [4]) [µM]	Activity [6]	Ratio EC50 [14]	also measured
COC(=O)c1nc(NC(=O)c2cc(NC(=O)c3nc(NC(=O)OC(C)(C)C)sc3C(C)C)cn2C)sc1C(C)C	0.0118	inactive	inactive	30		15.5	> 10200	39.5	inactive		Activity [7]: 48%; Activity [8]: 38%; Activity (DNA [9]): 15%; Activity (DNA [10]): 15%
CCOC(=O)c1csc(NC(=O)c2csc(NC(=O)c3csc(NC(=O)OC(C)(C)C)n3)n2)n1					0.057			5		5	
COC(=O)c1nc(NC(=O)c2cc([N+](=O)[O-])cn2C)sc1C(C)C						105.6					

Now from value to compound, other results behind:

EC50 [2] [µM]	Activity [5]	Activity (DNA [11])	Activity (DNA [12]) [%]	EC50 [13] [µM]	Compound	Activity [1] [%]	selectivity ratio [3]	EC50 (J774 [4]) [µM]	Activity [6]	Ratio EC50 [14]	also measured
0.0071	inactive	inactive	48		CCOC(=O)c1csc(NC(=O)c2cc(NC(=O)c3csc(NC(=O)OC(C)(C)C)n3)cn2C)n1	0.06	5560	≥ 40	inactive		Activity [15]: 34%; Activity [16]: 44%; Activity [17]: 22%; Activity [18]: 94%; Activity [19]: 6%; Activity [20]: 46%; Activity [21]: 26%; Activity [22]: inactive; Activity [23]: 54.1%; Activity [24]: 10.7%; Activity [25]: 104.6%; Activity [26]: 17.5%; Activity [27]: 84.2%; Activity [28]: 17.2%
3.33					Cn1cc(NC(=O)c2csc(NC(=O)OC(C)(C)C)n2)cc1C(=O)Nc1nc(C(=O)O)cs1	23.6	> 35				Activity (J774 [29]): Non-Toxic; Activity (J774 [30]): Nd(Insoluble)
10				0.75	CC1CS(=O)(=O)CCN1/N=C/c1ccc([N+](=O)[O-])o1 (configuration not stated) [NIFURTIMOX]		10			20	
